INS-1E GSIS act: GLuc luminescence reporter in INS-1E cells, primary screen for activators of glucose-dependent secretion of insulin | INS-1E GLuc reporter insulin secretion, 2-3 h | activation, % at 16.6 µM | actives 0.61% (n = 370,000);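 active = lowest replicate activation of at least 40%, so every replicate reaches that level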
dFosB act-1: mouse delta FosB homodimer activation. actives 0.99% (n = 340,000). activation, % at 25 µM. purified delta FosB, TAMRA-CDK5 oligo fluorescence polarization; percent of positive-control signal above neutral wells. P13346. AID 493131;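 active = mean activation above about 17%, with every replicate also reaching it, limit read from the data, passing the limit was not always enough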
PAX8 reporter: lowers PAX8-driven luciferase in RMG-I cells | AID 652154 | RMG-I TPO-luciferase reporter, SteadyGlo, 24 h | inhibition, % at 12.6 µM | actives 1.2% (n = 360,000);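 active = mean replicate inhibition at least 60% with every replicate also reaching 60%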;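 note: luciferase light reporting Pax8 driven TPO promoter activity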
CDK5 p35 inh: inhibitors of human CDK5/p35 kinase; Q00535+Q15078; Recombinant CDK5/p35, ADP-Glo luminescence, 60 min; inhibition, % at 10 µM; actives 0.01% (n = 330,000); AID 488839;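 active = highest replicate inhibition of at least 50% and at least 75% of replicates reaching 50%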
Target sequence (Q00535 whole entry, looked up): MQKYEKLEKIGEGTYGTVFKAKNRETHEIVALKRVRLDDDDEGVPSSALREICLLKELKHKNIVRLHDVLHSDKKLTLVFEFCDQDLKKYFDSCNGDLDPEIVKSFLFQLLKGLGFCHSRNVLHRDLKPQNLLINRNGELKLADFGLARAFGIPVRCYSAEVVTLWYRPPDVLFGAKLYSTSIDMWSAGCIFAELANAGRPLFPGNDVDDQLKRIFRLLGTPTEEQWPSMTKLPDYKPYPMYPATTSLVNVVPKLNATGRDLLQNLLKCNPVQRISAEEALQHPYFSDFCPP
Target sequence (Q15078 whole entry, looked up): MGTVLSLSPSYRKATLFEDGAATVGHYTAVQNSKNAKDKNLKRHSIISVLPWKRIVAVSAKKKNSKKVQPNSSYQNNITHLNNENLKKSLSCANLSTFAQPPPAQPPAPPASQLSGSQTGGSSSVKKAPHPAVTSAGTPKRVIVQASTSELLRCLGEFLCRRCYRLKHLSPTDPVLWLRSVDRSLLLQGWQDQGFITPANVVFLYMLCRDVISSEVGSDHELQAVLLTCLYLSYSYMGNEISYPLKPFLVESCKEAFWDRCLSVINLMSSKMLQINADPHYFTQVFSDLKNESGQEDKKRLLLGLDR
Cneo AK release: Cryptococcus neoformans lysis via adenylate kinase release; C. neoformans lysis, adenylate kinase release luminescence, 4 h; normalised: neutral wells 0, clomiphene wells 100; lysis activity, % at 15 µM; actives 0.2% (n = 360,000); AID 651654;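 active = mean lysis activity across replicates of at least 80%, whatever share of replicates individually reach that level; inactive = mean lysis activity below 80%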
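read-out = cell lysis signal | test system = log-phase Cryptococcus neoformans yeast cells | input = cells at 5 × 10^6 per mL | medium = fresh YPD growth medium | signal = luminescent adenylate kinase detection reagent | timing = 4 h at 37 °C static, read 1 h later | dosing = single dose | controls = Clomiphene as positive lysis control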
HIV Env fusion: HIV envelope-mediated fusion inhibition; HeLa-JRFL Env/CEM21 cell fusion, luciferase; inhibition, % at 12.3 µM; actives 1.1% (n = 360,000); AID 651610;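 active = mean replicate inhibition score of at least 50 and every replicate individually at or above 50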
dFosB act-2: activators of mouse delta FosB homodimer DNA binding; shares compounds with dFosB act-1; purified delta FosB, TAMRA-CDK5 oligo fluorescence polarization; normalised: neutral wells 0, positive control 100; activation, % at 24.9 µM; 2,400 tested, under 10 active;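 active = highest replicate activation at or above 34% and every replicate reaching that threshold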;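 note: higher polarization means more probe DNA bound by delta FosB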
Numbers stand for hits. An excerpt weighted towards active compounds, which were near 2.9% of everything screened.

How did COc1ccccc1NC(=O)N[C@@H]1C=C[C@@H](CC(=O)NCc2ccc(Cl)c(Cl)c2)O[C@@H]1CO do in these assays?
INS-1E GSIS act: inactive; PAX8 reporter: inactive

How did Cc1cc(C)c2nc(N(CCN(C)C)C(=O)c3ccc4ccccc4c3)sc2c1 do in these assays?
INS-1E GSIS act: inactive; dFosB act-1: 21; PAX8 reporter: inactive; CDK5 p35 inh: inactive; Cneo AK release: inactive; HIV Env fusion: inactive; dFosB act-2: inactive

Results for CCN1CCN(c2ccc(NC(=O)c3ccc(Br)o3)cc2)CC1 ?
INS-1E GSIS act: inactive; dFosB act-1: inactive; PAX8 reporter: inactive; CDK5 p35 inh: inactive; Cneo AK release: inactive; HIV Env fusion: inactive

Results for O=C(N[C@H]1CC[C@H](CCn2cc(-c3ccccn3)nn2)O[C@@H]1CO)c1cccnc1 ?
INS-1E GSIS act: inactive; PAX8 reporter: inactive; Cneo AK release: inactive; HIV Env fusion: inactive

Results for O=C(Nc1ccc2c(c1)C(=O)NC2=O)c1ccc(Cl)s1 ?
INS-1E GSIS act: inactive; dFosB act-1: 54; PAX8 reporter: inactive; CDK5 p35 inh: inactive; Cneo AK release: inactive; HIV Env fusion: inactive; dFosB act-2: inactive

Results for CCCCn1c(N)c(N(CC(C)C)C(=O)C2CCN(S(=O)(=O)c3ccccc3)CC2)c(=O)[nH]c1=O ?
INS-1E GSIS act: inactive; dFosB act-1: 55.3; PAX8 reporter: inactive; CDK5 p35 inh: inactive; HIV Env fusion: inactive; dFosB act-2: inactive

What do the screens show for `Cc1cc(C)c2oc(C(=O)NCCc3ccc(S(N)(=O)=O)cc3)cc(=O)c2c1`?
INS-1E GSIS act: inactive; dFosB act-1: 41; PAX8 reporter: inactive; CDK5 p35 inh: inactive; Cneo AK release: inactive; HIV Env fusion: inactive; dFosB act-2: inactive

Results for Cc1ccc(S(=O)(=O)N(C)C[C@@H]2OCCCC[C@H](C)Oc3ccc(NS(=O)(=O)c4cccs4)cc3C(=O)N([C@H](C)CO)C[C@H]2C)cc1 ?
INS-1E GSIS act: inactive; PAX8 reporter: 78; Cneo AK release: inactive; HIV Env fusion: inactive

How did COc1ccc2[nH]c3c(c2c1)CCNC3=O do in these assays?
INS-1E GSIS act: inactive; dFosB act-1: inactive; PAX8 reporter: inactive; CDK5 p35 inh: inactive; Cneo AK release: inactive; HIV Env fusion: inconclusive

Results for CN(CC(=O)Nc1c(Cl)cccc1Cl)C(=O)CNC(=O)c1sc2ccccc2c1Cl ?
INS-1E GSIS act: inactive; dFosB act-1: 35; PAX8 reporter: inactive; CDK5 p35 inh: inactive; Cneo AK release: inactive; dFosB act-2: inactive

How did Cc1ccc(NC(=O)CSc2nc3c([nH]c4ccccc43)c(=O)n2C)cc1 do in these assays?
INS-1E GSIS act: inactive; dFosB act-1: inactive; PAX8 reporter: inactive; CDK5 p35 inh: inactive; Cneo AK release: inactive; HIV Env fusion: inactive

How did C#CCOCCOCCOCCNc1nc(N2CCN(C(=O)[C@H](CCCCN)n3cc([C@@H](N)C(C)CC)nn3)CC2)nc(N2CCN(C(=O)[C@H](CCCCN)n3cc([C@@H](N)CC(C)C)nn3)CC2)n1 (stereo not given in full) do in these assays?
INS-1E GSIS act: inactive; dFosB act-1: 28; PAX8 reporter: inactive; CDK5 p35 inh: inactive; Cneo AK release: inactive; HIV Env fusion: inactive; dFosB act-2: inconclusive

Results for CN(c1ccc(NC(=O)Cc2cn(C)c3ccccc23)cc1)c1ccccn1 ?
INS-1E GSIS act: inactive; PAX8 reporter: inactive; HIV Env fusion: inactive

What do the screens show for `COC(=O)c1ccc(NC(=O)c2cccc(NC(=O)c3ccco3)c2)cc1`?
INS-1E GSIS act: inactive; dFosB act-1: 16.9; PAX8 reporter: inactive; CDK5 p35 inh: inactive; Cneo AK release: inactive; HIV Env fusion: inactive; dFosB act-2: inactive

What do the screens show for `CC(C)=CC(=O)NCC1CCN(C(=O)C(=O)c2cc3ccccc3o2)CC1`?
INS-1E GSIS act: inactive; PAX8 reporter: inactive; HIV Env fusion: inactive

What do the screens show for `COc1ccc(-c2cn(CC[C@@H]3CC[C@@H](NC(=O)Cc4ccccn4)[C@H](CO)O3)nn2)cc1`?
INS-1E GSIS act: inactive; PAX8 reporter: inactive; Cneo AK release: inactive; HIV Env fusion: inactive

What do the screens show for `CSCCC(NS(=O)(=O)c1ccc2c(c1)OCCO2)C(=O)N(C)Cc1ccc(C)cc1` (stereo not given)?
INS-1E GSIS act: inactive; dFosB act-1: inactive; PAX8 reporter: inactive; CDK5 p35 inh: inactive; Cneo AK release: inactive; HIV Env fusion: inactive

Results for Cc1cccc(N2C(=O)c3ccc(C(=O)Nc4ccccn4)cc3C2=O)c1 ?
INS-1E GSIS act: inactive; dFosB act-1: 62; PAX8 reporter: inactive; CDK5 p35 inh: inactive; Cneo AK release: inactive; HIV Env fusion: inactive; dFosB act-2: inactive

Results for C=CCn1c(SCC(=O)Nc2ccccc2OC)nc2c([nH]c3ccccc32)c1=O ?
INS-1E GSIS act: inactive; dFosB act-1: 44; PAX8 reporter: inactive; CDK5 p35 inh: inactive; Cneo AK release: inactive; HIV Env fusion: 63; dFosB act-2: inactive

What do the screens show for `COc1ccccc1NC(=O)c1sc2ncn(CC(=O)Nc3ccccc3)c(=O)c2c1C`?
INS-1E GSIS act: inactive; dFosB act-1: 49; PAX8 reporter: inactive; CDK5 p35 inh: inactive; Cneo AK release: inactive; HIV Env fusion: inactive; dFosB act-2: inactive

How did O=C(c1ccoc1)N1CCN(c2cc(-c3ccncc3)nc3cc(-c4cccc(Cl)c4)nn23)CC1 do in these assays?
INS-1E GSIS act: inactive; PAX8 reporter: inactive; HIV Env fusion: inactive

Results for COc1ccc(CCNC(=O)COC(=O)Cc2c[nH]c3ccccc23)cc1OC ?
INS-1E GSIS act: 52; dFosB act-1: inactive; CDK5 p35 inh: inactive; Cneo AK release: inactive; HIV Env fusion: inactive

How did NS(=O)(=O)c1ccc(NC(=O)c2ccc(CSc3ccccc3)o2)cc1 do in these assays?
INS-1E GSIS act: inactive; dFosB act-1: 34; PAX8 reporter: inactive; CDK5 p35 inh: inactive; Cneo AK release: inactive; HIV Env fusion: inactive; dFosB act-2: inactive

What do the screens show for `COc1cccc(C(=O)Nc2nnc(SCC(=O)NC3CC3)s2)c1`?
INS-1E GSIS act: inactive; dFosB act-1: 52.6; PAX8 reporter: inactive; CDK5 p35 inh: inactive; Cneo AK release: inactive; HIV Env fusion: inactive; dFosB act-2: inactive

Results for COc1ccc(NC(=O)N(C)C[C@H]2OCCCC[C@@H](C)Oc3ccc(NC(=O)CCC(F)(F)F)cc3C(=O)N([C@H](C)CO)C[C@@H]2C)cc1 ?
INS-1E GSIS act: inactive; PAX8 reporter: inactive; Cneo AK release: inactive; HIV Env fusion: inactive

How did COc1cc2nc(NC(=O)c3ccccc3)[nH]c(=O)c2cc1OC do in these assays?
dFosB act-1: inactive; PAX8 reporter: inactive; CDK5 p35 inh: inactive; Cneo AK release: inactive; HIV Env fusion: inactive

How did CC(=O)Nc1ccc(-c2cc(-c3ccc(NC(C)=O)cc3)nc(-c3ccc(NC(C)=O)cc3)n2)cc1 do in these assays?
INS-1E GSIS act: inactive; dFosB act-1: 54.1; PAX8 reporter: inactive; CDK5 p35 inh: inactive; Cneo AK release: inactive; dFosB act-2: inactive

What do the screens show for `Cc1ccc(S(=O)(=O)Nc2ccc3c(c2)CC(=O)N([C@H](C)CO)C[C@H](C)[C@H](CN(C)C(=O)Nc2ccc(C(F)(F)F)cc2)O3)cc1`?
INS-1E GSIS act: inactive; PAX8 reporter: inactive; Cneo AK release: inactive; HIV Env fusion: inactive

Bioassay records deposited in PubChem BioAssay by Broad Institute.
